The values that follow come from the array DNA melting data of Ke et al. (doi:10.1101/2024.01.08.574731).

The nature of series [1]: melting temperature; fluorescence melt of hairpins on a sequencing array, two-state fit, raised by 9.35 °C to match UV melts. Conditions: sodium 0.088 M. Summed up:
(§1)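 Two-state fits, bootstrapped, provided melting temperature and folding enthalpy from Cy3 fluorescence normalised to pre-quench Cy3 and to control constructs. Library hairpins with annealed Cy3 and quencher oligos were imaged on a sequenced MiSeq flow cell in 50 mM Na-HEPES pH 8.0, 25 mM NaCl, at 2.5 °C intervals up to 60 °C. Four replicates were combined with inverse-variance weighting. A 9.35 °C upward shift was applied to fitted temperatures to match UV melts.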

The nature of series [2]: folding enthalpy; higher = less favourable; fluorescence melt of hairpins on a sequencing array, two-state fit. To be noted: sodium 0.088 M. Summed up: as §1

For the sequence GAGGTGGAAACACCTC ((((((....)))))), the Tm in series [1] came to 63.4 °C. The folding enthalpy in series [2] is -33.3 kcal/mol.
For GAGGTGGGAAACCGCTTC ((.(.((....)).).)) the same measures were 50 °C and -19.1 kcal/mol.
In the same order, the values of GAGGTTGGAAACAACCCC (.(((((....))))).) are 40.5 °C and -13.2 kcal/mol.
In the case of GAGGTTGGAAACGACTTC ((.((.(....).)).)), the Tm in series [1] came out at 35.2 °C. Further, the folding enthalpy in series [2] is -24.9 kcal/mol.
For GAGTAACGAAAGTTGCTC (((.(((....))).))), the Tm in series [1] is 53.2 °C. Besides, in series [2], the folding enthalpy was -52 kcal/mol.
In the same order, the values of GAGTAAGCGAAAGCTCTC (((..(((....)))))) are 35.7 °C and -13.4 kcal/mol.
In the same order, the values of GAGTACCGAAAGGTGCTC (((.(((....))).))) are 60.6 °C and -36.6 kcal/mol.
For GAGTACCGAAAGGTTCTC (((.(((....))).))) the same measures were 47.9 °C and -30.7 kcal/mol.
For the sequence GAGTACGAAAGTACGCTC ((((((....)))..))), the Tm in series [1] worked out at 53.9 °C. Moreover, the folding enthalpy in series [2] is -16.3 kcal/mol.
For GAGTACGAAAGTAGGCTC ((((((....)))..))) the same measures were 36.1 °C and -19.6 kcal/mol.
In the same order, the values of GAGTAGGGAAACCCACTC ((((.((....)).)))) are 39.6 °C and -32 kcal/mol.
In the same order, the values of GAGTATGGAAACACACTC ((((.((....)).)))) are 31.7 °C and -24.9 kcal/mol.
As for GAGTATGGAAACATATTC ((.((((....)))).)), the Tm in series [1] was determined as 30.8 °C. The folding enthalpy in series [2] was -21.2 kcal/mol.
Turning to GAGTCACCGAAAGGTCTC (((..(((....)))))), the Tm in series [1] came out at 28.1 °C. The folding enthalpy in series [2] is -12.6 kcal/mol.
For GAGTCACGAAAGTGCTC (((.(((....)))))) the same measures were 48.6 °C and -23.8 kcal/mol.
For GAGTCAGGAAACTAACTC ((((.((....)).)))) the same measures were 25.4 °C and -12.4 kcal/mol.
With GAGTCCCCGAAAGGGCTC (((..(((....)))))), the Tm in series [1] is 44.4 °C. Moreover, in series [2], the folding enthalpy was -19.2 kcal/mol.
For the sequence GAGTCCGAAAGGATCTC ((((((....))).))), the Tm in series [1] stood at 50 °C. Also, the folding enthalpy in series [2] was -31 kcal/mol.
In the same order, the values of GAGTCCGGAAACGAACTC ((((.((....)).)))) are 41.7 °C and -34.6 kcal/mol.
In the same order, the values of GAGTCGGAAACGACTC ((((((....)))))) are 65.9 °C and -37.5 kcal/mol.
For GAGTCTACGAAAGTACTC (((..(((....)))))) the same measures were 27.2 °C and -15 kcal/mol.
Take GAGTCTGGAAACAGACCC (.(((((....))))).): the Tm in series [1] was determined as 38 °C. In addition, in series [2], the folding enthalpy was -14.2 kcal/mol.
For GAGTCTGGAAACAGACTC (((((((....))))))) the same measures were 65.3 °C and -39.9 kcal/mol.
In the same order, the values of GAGTGACGAAAGTCGCTC (((.(((....))).))) are 64.8 °C and -38.9 kcal/mol.
For GAGTGAGGAAACTCACCC (.(((((....))))).) the same measures were 39.4 °C and -13.9 kcal/mol.
For the sequence GAGTGAGGAAACTCGCTC (((.(((....))).))), the Tm in series [1] turned out to be 50.6 °C. For the same sequence, the folding enthalpy in series [2] is -49.6 kcal/mol.
In the same order, the values of GAGTGAGGAAACTCGTTC ((..(((....)))..)) are 27.6 °C and -11.8 kcal/mol.
Take GAGTGCACGAAAGTGCTC (((..(((....)))))): the Tm in series [1] is 37.4 °C. Further, the folding enthalpy in series [2] was -7.52 kcal/mol.
In the same order, the values of GAGTGCCGAAAGGCCCTC (((.(((....))).))) are 51.3 °C and -18.3 kcal/mol.
For GAGTGCCGAAAGGCTCTC (((.(((....))).))) the same measures were 56.4 °C and -25.6 kcal/mol.
In the same order, the values of GAGTGCGAAAGCAATCTC ((((((....)))..))) are 53.7 °C and -21.4 kcal/mol.
In the case of GAGTGCGAAAGCACACTC ((((((....)))..))), in series [1], the Tm was 58.6 °C. Also, the folding enthalpy in series [2] was -12.6 kcal/mol.
For GAGTGCGAAAGCACCCTC ((((((....)))..))) the same measures were 45.1 °C and -10.4 kcal/mol.
In the same order, the values of GAGTGCGAAAGCAGACTC ((((((....)))..))) are 44.4 °C and -18.2 kcal/mol.
In the same order, the values of GAGTGCGAAAGCAGCCTC ((((((....)))..))) are 34.5 °C and -13.2 kcal/mol.
For GAGTGCGAAAGCATCCTC ((((((....)))..))), the Tm in series [1] was determined as 33 °C. Besides, the folding enthalpy in series [2] is -10.2 kcal/mol.
For GAGTGCGAAAGCATTCTC ((((((....)))..))), the Tm in series [1] was 52.3 °C. For the same sequence, in series [2], the folding enthalpy was -21.5 kcal/mol.
In the same order, the values of GAGTGCGCGAAAGCGCTC (((..(((....)))))) are 32 °C and -5.97 kcal/mol.
For GAGTGCGGAAACACACTC (((((.(....).))))) the same measures were 47.5 °C and -28.4 kcal/mol.
For GAGTGGGGAAACCTACTC ((((.((....)).)))) the same measures were 46.4 °C and -30.6 kcal/mol.
Take GAGTGTGGAAACACACCC (.(((((....))))).): in series [1], the Tm is 40.8 °C. Besides, the folding enthalpy in series [2] was -11.7 kcal/mol.
On to GAGTGTGGAAACACACTC (((((((....))))))), for which, in series [1], the Tm was found to be 66 °C. The folding enthalpy in series [2] was -36.1 kcal/mol.
For GAGTGTGGAAACACGTTC ((..(((....)))..)) the same measures were 42.9 °C and -12.2 kcal/mol.
For GAGTGTGGAAACATGCTC (((..((....))..))) the same measures were 38.7 °C and -31.2 kcal/mol.
For the sequence GAGTGTGGAAACGTACTC ((((..(....)..)))), in series [1], the Tm worked out at 35.5 °C. Besides, in series [2], the folding enthalpy was -22.9 kcal/mol.
For GAGTTAGAAATAACTC ((((((....)))))) the same measures were 43.2 °C and -31.5 kcal/mol.
In the same order, the values of GAGTTAGGAAACTAACTC (((((((....))))))) are 54.8 °C and -36.3 kcal/mol.
In the same order, the values of GAGTTCACGAAAGTGCTC (((..(((....)))))) are 28.1 °C and -10.9 kcal/mol.
GAGTTCCGAAAGGACTC (((.(((....)))))): in series [1], the Tm stood at 49.2 °C. In addition, in series [2], the folding enthalpy is -22.1 kcal/mol.
For GAGTTGCGAAAGCAGCTC (((.(((....))).))) the same measures were 62.1 °C and -32.4 kcal/mol.
For GAGTTGGCGAAAGCCCTC (((..(((....)))))) the same measures were 28.7 °C and -11.1 kcal/mol.
For GAGTTTACGAAAGTACTC (((..(((....)))))) the same measures were 30 °C and -12.6 kcal/mol.
Turning to GATAAAACGAAAGTTATC (((..(((....)))))), the Tm in series [1] was determined as 22.7 °C. The folding enthalpy in series [2] is -9.65 kcal/mol.
GATAAACGAAAGTTAATC (((.(((....))).))): the Tm in series [1] is 34.4 °C. Besides, in series [2], the folding enthalpy was -16 kcal/mol.
In the case of GATAACACGAAAGTGATC (((..(((....)))))), in series [1], the Tm turned out to be 24.9 °C. Also, the folding enthalpy in series [2] was -10.1 kcal/mol.
For the sequence GATAACGAAAGTTAATC ((((((....))).))), the Tm in series [1] came to 30.7 °C. Moreover, the folding enthalpy in series [2] was -15.4 kcal/mol.
Take GATAACGAAAGTTCATC ((((((....))).))): the Tm in series [1] stood at 26.2 °C. The folding enthalpy in series [2] is -10.4 kcal/mol.
For GATAACGAAAGTTGTATC ((((((....)))..))) the same measures were 26.9 °C and -18.9 kcal/mol.
In the same order, the values of GATAACGAAAGTTTATC ((((((....))).))) are 31.8 °C and -14.2 kcal/mol.
In the same order, the values of GATAACGGAAACGTCATC (((.(((....))).))) are 31.4 °C and -19.3 kcal/mol.
With GATAAGCGAAAGCTAATC (((.(((....))).))), the Tm in series [1] came out at 41.5 °C. In addition, in series [2], the folding enthalpy was -16.8 kcal/mol.
For GATAAGCGAAAGCTATC (((.(((....)))))) the same measures were 42.8 °C and -14.7 kcal/mol.
On to GATAAGCGAAAGCTCATC (((.(((....))).))), for which the Tm in series [1] was found to be 33.8 °C. The folding enthalpy in series [2] was -15.9 kcal/mol.
For GATAAGGAAACTTATC ((((((....)))))) the same measures were 40.1 °C and -26.8 kcal/mol.
For GATACAGCGAAAGCTATC (((..(((....)))))) the same measures were 26.2 °C and -10.4 kcal/mol.
For GATACAGGAAACTGTATC (((((((....))))))) the same measures were 54 °C and -42.9 kcal/mol.
Take GATACCCCGAAAGGGATC (((..(((....)))))): the Tm in series [1] was 33.3 °C. Further, the folding enthalpy in series [2] is -12.4 kcal/mol.
For the sequence GATACCGAAAGGTGGATC ((((((....)))..))), the Tm in series [1] came to 30.2 °C. The folding enthalpy in series [2] is -13 kcal/mol.
In the same order, the values of GATACCGCGAAAGCGATC (((..(((....)))))) are 23 °C and -7.65 kcal/mol.
For GATACCGGAAACGGCATC (((.(((....))).))), the Tm in series [1] turned out to be 43.8 °C. Moreover, in series [2], the folding enthalpy was -25 kcal/mol.
In the same order, the values of GATACGCGAAAGCGCATC (((.(((....))).))) are 46.4 °C and -20.2 kcal/mol.
In the same order, the values of GATACGCGAAAGCGGATC (((.(((....))).))) are 66 °C and -29.3 kcal/mol.
GATACTGGAAACAGCATC (((.(((....))).))): in series [1], the Tm worked out at 34.2 °C. In addition, the folding enthalpy in series [2] is -27.5 kcal/mol.
